# A selection: hits, their analogues and other compounds. The true share with any hit is near 2.8%.
# NPY2 pot ag: NPY-Y2 potentiators or agonists, primary screen, cell-based. cells expressing NPY-Y2, potentiator/agonist read-out. activation, % at 3.6 µM. actives 0.45% (n = 220,000). AID 1359, 2008; in the data active = activation above about 27%;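 note: cells stimulated with NPY near EC25 plus isoproterenol at EC100; 0% = vehicle plus submaximal agonist and 100% = vehicle plus saturating agonist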
# EP2 modulator: EP2 receptor modulators, cAMP readout, primary screen, cell-based, HTRF cAMP, PGE2 stimulation. Prostaglandin E2 receptor EP2 subtype (Homo sapiens), P43116. actives 0.83% (n = 260,000). EP2-expressing cells, cAMP HTRF FRET, PGE2 co-stimulation. induction, % at 25 µM;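 active = compounds whose cAMP rise, as percent of the full-agonist control response, exceeds 60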;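 note: rat C6 glioma line stably carrying human EP2 under a CMV promoter; the protocol text gives 20 µM as final concentration; 100% = response of wells given 1 µM PGE2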
# NPY-Y2 antag: NPY-Y2 receptor antagonists, primary screen, cell-based. NPY-Y2 expressing cells, antagonist mode. inhibition, % at 2.7 µM. actives 0.99% (n = 140,000); in the data active = inhibition above about 17%;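 note: 0% = vehicle with agonist challenge and 100% = reference antagonist with challenge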
# NPY1 pot ag: NPY-Y1 receptor potentiators or agonists, primary screen, cell-based. AID 1304, 2008. NPY-Y1 expressing cells, potentiator/agonist activation. actives 0.37% (n = 220,000). Neuropeptide Y receptor type 1 (Homo sapiens), P25929. activation, % at 3.6 µM; in the data active = activation above about 33%, passing the limit was not always enough;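 note: cells stimulated with NPY at EC10 then isoproterenol at EC100; 0% = low agonist plus stimulus and 100% = saturating agonist plus stimulus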
# Target sequence (P25929 whole entry, looked up): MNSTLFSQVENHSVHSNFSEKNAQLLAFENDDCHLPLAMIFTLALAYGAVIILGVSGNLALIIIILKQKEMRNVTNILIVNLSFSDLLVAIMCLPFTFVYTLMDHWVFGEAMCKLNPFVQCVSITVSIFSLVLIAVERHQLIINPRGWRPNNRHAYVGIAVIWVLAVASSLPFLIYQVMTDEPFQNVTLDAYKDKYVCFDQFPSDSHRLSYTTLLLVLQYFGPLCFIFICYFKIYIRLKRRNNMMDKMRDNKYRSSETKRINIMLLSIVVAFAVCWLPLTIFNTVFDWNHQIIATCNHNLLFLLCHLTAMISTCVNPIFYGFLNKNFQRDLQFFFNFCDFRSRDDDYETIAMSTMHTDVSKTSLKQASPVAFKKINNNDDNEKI
# NPY-Y1 antag: NPY-Y1 receptor antagonists, primary screen, cell-based; HEK293-CNG Y1 cells, membrane potential fluorescence; NPY at EC95, then isoproterenol; actives 1% (n = 200,000); inhibition, % at 3.6 µM; Neuropeptide Y receptor type 1 (Homo sapiens), P25929;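 active = inhibition above the campaign mean inhibition of all tested compounds plus 3 SD, cut at about 20% in these data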;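 note: 0% = DMSO wells given NPY plus isoproterenol and 100% = isoproterenol alone without NPY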
#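 material = HEK293 cells with Y1 receptor plus CNG channel | also added = NPY 25 nM then isoproterenol 1 µM plus Ro 20-1724 25 µM | schedule = dye 3 h, compound 60 min room temperature, stimulation 45 min | measured by = membrane potential fluorescence | benchmarks = high control isoproterenol alone, low control NPY with isoproterenol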
# PGE2 EP2 inh: human EP2 receptor antagonists, primary screen, TR-FRET cAMP, C6 glioma cells. actives 0.52% (n = 260,000). C6 glioma cells expressing human EP2; cells stimulated with saturating PGE2. AID 1422, 2008. inhibition, % at 25 µM. Prostaglandin E2 receptor EP2 subtype (Homo sapiens), P43116;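 active = percent inhibition above 40 after rounding to a whole number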;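 note: rat C6 glioma host cells with rolipram phosphodiesterase inhibitor present; the protocol text gives 20 µM as final concentration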
# NPY1 antag ctr: NPY-Y1 receptor antagonists, selectivity check, counter-screen for NPY-Y2 antagonist project, cell-based; shares compounds with NPY-Y2 antag; cell-based NPY-Y1 antagonism counterscreen; inhibition, % at 3.6 µM; actives 19% (n = 710); in the data active = inhibition above about 20%;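 note: cells challenged with NPY then isoproterenol with cAMP sensed through a CNG channel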
# NPY-Y2 ant conf: NPY-Y2 receptor antagonists, retest of hits, confirmation, HEK293-CNG cells, membrane potential fluorescence, triplicate; shares compounds with NPY-Y2 antag; HEK293 NPY-Y2 CNG channel; inhibition, % at 2.8 µM; actives 32% (n = 710);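 active = mean inhibition of triplicate wells above the hit cutoff set in the primary screen, cut at about 17% in these data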;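 note: 0% = DMSO with NPY challenge and 100% = BIIE0246 high control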
# EP2 cAMP induct: cAMP induction in EP2, EP4, beta2-AR and parental cells, confirmation, counter-screen for EP2 modulator project, cell-based, five parallel assays, C6 glioma, HEK293; shares compounds with EP2 modulator; cAMP HTRF induction; plus low (about EC15) PGE2 agonist; calls only at 20 µM (by protocol); actives 47% (n = 1,300);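 active = cAMP induction above 50% in the main assay while under 30% in all four parallel counter assays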;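 note: rat C6 glioma cells stably expressing human EP2 receptor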
# Active calls of the source: *; i = inactive; x = no result given.
SMILES,NPY2 pot ag,EP2 modulator,NPY-Y2 antag,NPY1 pot ag,NPY-Y1 antag,PGE2 EP2 inh,NPY1 antag ctr,NPY-Y2 ant conf,others
COP(=O)(OC)C(Nc1ccccn1)c1ccccc1 (centres undefined),2.9,3.4,0.1,-8.5,1.9,6.6,x,x,
CCOc1nc(NCc2ccco2)nc(N2CC3CC(C2)c2cccc(=O)n2C3)n1 (centres undefined),x,-36.6,x,x,x,4.0,x,x,
O=P(Oc1ccccc1)(Oc1ccccc1)C(Nc1ccccc1)c1ccccc1 (centres undefined),0.6,52.1,28.2*,-6.4,5.6,0.8,26.5*,20.0*,
O=C(c1ccco1)c1cn(Cc2ccccc2)c2ccccc12,-3.2,28.4,16.3,-41.4,7.1,2.3,x,x,
C[C@H]1O[C@@H](O[C@H]2[C@@H](O)C[C@H](O[C@H]3[C@@H](O)C[C@H](O[C@H]4CC[C@@]5(C)[C@H](CC[C@@H]6[C@@H]5CC[C@]5(C)[C@@H](C7=CC(=O)OC7)CC[C@]65O)C4)O[C@@H]3C)O[C@@H]2C)C[C@H](O)[C@@H]1O,-17.5,15.6,44.5*,-82.3,50.9*,10.6,x,x,
CN(C)CCN(C(=O)Cc1csc(-c2cccc(F)c2)n1)C1CCCC1,x,-59.8,x,x,x,13.1,x,x,
CC(C)c1nccn1Cc1ccc(Cl)cc1Cl,x,106.0*,x,x,x,-1.7,x,x,EP2 cAMP induct=i
CN(C)c1ccc(P(=S)(N(C)C)N(C)C)cc1,-17.4,0.0,4.7,-9.1,2.3,8.2,x,x,
CCOP(=S)(OCC)c1ccc(N(C)C)cc1,-14.8,7.7,17.2*,-6.5,14.9,4.6,16.6,6.9,
CO[C@H]1[C@H](O)[C@@H](O[C@H]2CC[C@]3(C=O)C4CC[C@]5(C)[C@@H](C6=CC(=O)OC6)CC[C@]5(O)C4CC[C@@H]3C2)O[C@@H](C)[C@@H]1O (some centres undefined),x,10.8,x,x,x,5.6,x,x,
N#Cc1ccccc1Cn1cc(C(=O)c2ccco2)c2ccccc21,1.1,3.3,17.2*,-50.7,16.1,8.3,6.0,4.7,
O=C(c1ccco1)c1cn(Cc2ccccc2Cl)c2ccccc12,-21.1,43.8,23.9*,-27.6,12.3,5.0,12.8,11.3,
CC1CCC(C(C)C)C(OC(=O)COC(=O)c2ccccc2N)C1 (centres undefined),-17.4,47.1,18.3*,-34.4,17.5,8.8,9.2,14.5,
C[C@@H]1O[C@@H](O[C@H]2C[C@@H](O)[C@]3(CO)[C@H]4[C@H](O)C[C@]5(C)[C@@H](C6=CC(=O)OC6)CC[C@]5(O)[C@@H]4CC[C@]3(O)C2)[C@H](O)[C@H](O)[C@H]1O,-22.0,0.2,21.9*,-79.1,33.8*,8.9,x,x,
CCC(=NCCC(c1ccccc1)c1ccccc1)c1c(O)[nH]c(=O)[nH]c1=O,-7.2,41.8,35.1*,-21.8,7.0,7.7,39.8*,66.8*,
Cn1ccnc1C1(O)CC2CCC(C1)N2CC(=O)Nc1ccc(F)cc1 (centres undefined),x,-18.6,x,x,x,x,x,x,
CC(CCc1ccccc1)NC(C)C(O)c1ccc(O)cc1 (centres undefined),85.8*,16.4,3.5,92.0*,-9.4,13.3,x,x,
Cc1cc(C)nc(NC2=NCCN2)n1,x,-14.8,x,x,x,10.7,x,x,
